# Measured values gathered from unrelated publications.
# Protocols differ between the studies behind these lines.
# Read-out: metabolic stability
# Sample: liver microsomes
SMILES,system,conditions,half-life
CC[C@@H]1C=CC(=O)O[C@@H]1C[C@@H](O)[C@H](C)[C@H](O)[C@@H](C)Cc1ccc(F)cc1,mouse,,3 min
CN(C)CCN1CCN(c2nc(NCc3cccc(Cl)c3)c3cc(-c4ccc(=O)n(C)c4)ccc3n2)CC1,mouse,,53 min
CC[C@@H]1C=CC(=O)O[C@@H]1C[C@@H](O)[C@H](C)[C@H](OC)[C@@H](C)Cc1ccc(F)cc1,mouse,,< 2.3 min
CCOC(=O)C1=C(C)N/C(=C/c2cc(C)n(-c3ccc(CN(C)C)cc3)c2C)C1=O,mouse,1 µM,56 min
O=S(=O)(Nc1cccc(-c2nnn[nH]2)c1)c1ccc(C(F)(F)F)c(F)c1,mouse,,174 min
N=c1c2c(-c3ccccc3)c(-c3ccccc3)n(Cc3ccccc3)c2ncn1C1CCOCC1,male CD-1 mouse,"1 µM, pH 7.4",30 min
C=CC(=O)Nc1ccc(N2CCC[C@@H](Nc3ncc(Cl)c(-c4c[nH]c5ccccc45)n3)C2)c(F)c1,mouse,,7.6 min
CC(C)NCC(O)COc1cccc2ccccc12 (stereo not drawn),mouse,"1 µM, pH 7.4",15.8 min
CCNc1nc2c(c(N3CC(=O)Nc4cc(OC)ccc43)n1)CCC2,mouse,,5.7 min
COc1cc2c(cc(C#N)n2Cc2cn[nH]c2)c(C)c1CN1CCC(Nc2ncnc3sc(CC(F)(F)F)cc23)CC1,CD-1 mouse,"1 µM, pH 7.4",> 30 min
CCCCOC(=O)NS(=O)(=O)c1sc(CC(C)C)cc1-c1ccc(OC(F)(F)F)c(Cn2ccnc2)c1,mouse,"1 µM, pH 7.4",103 min
CN1CC(Cc2cccc(CNC3(c4ccc(F)cc4)CCCC3)c2)C1,mouse,"4.6 µM, pH 7.5",~60 min
CCOC(=O)C1=C(C)N/C(=C/c2cc(C)n(-c3ccc(N(C)C)cc3)c2C)C1=O,mouse,1 µM,31 min
CCCCOC(=O)NS(=O)(=O)c1sc(CC(C)C)cc1-c1ccc2c(c1)CCN(C(C)=O)C2,mouse,"1 µM, pH 7.4",2.9 min
CCOC(=O)C1=C(C)N/C(=C/c2cc(C)n(-c3ccc(Cl)cc3)c2C)C1=O,mouse,1 µM,24 min
O=C(OC(C(F)(F)F)C(F)(F)F)N1CCc2ccccc2C1,mouse,,4 min
Cc1ccc(-n2sc3ccccc3c2=O)cc1,mouse,,< 60 min
Cc1ccc(-c2cnc(N3CCC(C(N)=O)CC3)s2)cc1,mouse,1 µM,< 10 min
Cc1ccc(S(=O)(=O)Nc2cccc(-c3nnn[nH]3)c2)cc1C,mouse,,50 min
CNC(=O)c1ccccc1Nc1cc(Nc2cc(C)c(C3CCN(CCCCCCNC(=O)COc4cccc5c4C(=O)N(C4CCC(=O)NC4=O)C5=O)CC3)cc2OC(C)C)ncc1C(F)(F)F (stereo not drawn),mouse,,27 min
O=C(Nc1ccccc1)C1CCN(c2ncc(-c3ccc4c(c3)OCCCO4)s2)CC1,mouse,1 µM,< 10 min
O=S(=O)(Nc1cccc(-c2nnn[nH]2)c1)c1ccc(F)c(F)c1,mouse,,346 min
CCOC(=O)C1=C(C)N/C(=C/c2cc(CC)n(-c3ccccc3C(F)(F)F)c2CC)C1=O,mouse,1 µM,12 min
Fc1ccc2nc(Cc3c[nH]c4c(F)cccc34)[nH]c2c1,mouse,pH 7.4,7.2 min
CCOC(=O)C1=C(C)N/C(=C/c2cc(C)n(-c3ccc(OC)cc3)c2C)C1=O,mouse,1 µM,32 min
Fc1ccc([C@@H]2CCNC[C@H]2COc2ccc3c(c2)OCO3)cc1,CD-1 mouse,"1 µM, pH 7.4",24 min
O=S(=O)(Nc1cccc(-c2nnn[nH]2)c1)c1cc(C(F)(F)F)ccc1C(F)(F)F,mouse,,35 min
COC(=O)CN(CCCc1ccccc1)CC(=O)N[C@@H](Cc1c[nH]cn1)c1nc(C)no1,male mouse,"1 µM, pH 7.4",19 min
O=C(Nc1ccc(Cl)c(Cl)c1)c1ccc(N2CCNCC2)c([N+](=O)[O-])c1,CD-1 mouse,"1 µM, pH 7.4",> 110 min
O=C1CCN(C(=O)Nc2ccc(F)c(Cl)c2)[C@H]2CCCC[C@@H]12 (relative stereo),mouse,,> 32 min
O=C(c1ccc(F)cc1)C1CCN(CCn2c(=O)[nH]c3ccccc3c2=O)CC1,mouse,,14.5 min
C/C(=N\OCCN)c1cccc(C(C)(C)NC(=O)Nc2ccc(Cl)c([N+](=O)[O-])c2)c1,mouse,,> 120 min
COc1cc(C2Oc3cc([C@H]4Oc5cc(O)cc(O)c5C(=O)[C@@H]4O)ccc3OC2CO)ccc1O (stereo partly drawn),mouse,1 µM,82.5 min
CCOC(=O)C1=C(C)N/C(=C/c2ccn(-c3ccc(C(F)(F)F)cc3)c2)C1=O,mouse,1 µM,12 min
O=[N+]([O-])c1ccc(CNc2nc(NCc3cccc(C(F)(F)F)c3)nc3[nH]cnc23)cc1,mouse,"1 µM, pH 7.4",9 min
CCOC(=O)C1=C(C)N/C(=C/c2cc(C)n(-c3cccnc3)c2C)C1=O,mouse,1 µM,21 min
CNC(=O)[C@H](Cc1c[nH]cn1)NC(=O)CN(CCCc1ccccc1)CC(=O)O,male mouse,"1 µM, pH 7.4",> 40 min
CCOC(=O)C1=C(C)N/C(=C/c2cc(C)n(-c3ccc(N4CCOCC4)cc3)c2C)C1=O,mouse,1 µM,57 min
O=c1ccc2ccccc2o1,mouse,"50 µM, pH 7.4",72 min
